The list is not random: actives were taken first. Their share in the collection is about 1.8%.
M4 antag: CHRM4 antagonism in calcium assay. P08173. CHO-hM4 cells, ACh EC80, Fluo-8 calcium fluorescence. inhibition, % at 3 µM. actives 0.73% (n = 360,000);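 active = inhibition above its plate's cutoff, the mean inhibition of sample wells plus 3 SD, cut at about 27% in these data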;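 also: 0% = acetylcholine EC80 with DMSO and 100% = DMSO without agonist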
CHRM5 PAM: CHRM5 positive allosteric modulation | P08912 | CHO-K1 hM5, Fluo-8 calcium, ACh EC20 PAM; 0% = ACh EC20, 100% = ACh EC100 | activation, % at 3 µM | actives 0.3% (n = 360,000) | AID 624038;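 active = activation above the run cutoff, the mean activation of all test compounds plus 3 SD, cut at about 18% in these data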
Target sequence (P08912 whole entry, looked up): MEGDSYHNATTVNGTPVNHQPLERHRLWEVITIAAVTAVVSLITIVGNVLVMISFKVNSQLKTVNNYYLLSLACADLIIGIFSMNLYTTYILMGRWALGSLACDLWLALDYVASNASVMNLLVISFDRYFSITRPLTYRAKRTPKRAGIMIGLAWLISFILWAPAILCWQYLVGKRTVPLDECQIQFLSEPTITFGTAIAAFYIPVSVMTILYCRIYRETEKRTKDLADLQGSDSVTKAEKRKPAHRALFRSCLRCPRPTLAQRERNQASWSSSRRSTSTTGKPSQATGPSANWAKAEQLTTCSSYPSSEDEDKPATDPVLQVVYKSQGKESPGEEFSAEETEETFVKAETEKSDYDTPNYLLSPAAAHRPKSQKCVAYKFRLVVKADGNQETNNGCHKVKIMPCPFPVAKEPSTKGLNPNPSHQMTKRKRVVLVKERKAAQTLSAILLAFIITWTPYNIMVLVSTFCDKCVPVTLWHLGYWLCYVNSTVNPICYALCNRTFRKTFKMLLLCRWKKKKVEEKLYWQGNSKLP
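Assay system – human M5 receptor in CHO-K1 cells · Read-out – % activation, ACh-normalized · Technique – Fluo-8 calcium fluorescence · Dosing – single-point, 3 µM nominal · Incubation – Fluo-8 loading 80 min at 37 °C plus 30 min room temperature · Repeats – singlicate, one well per test compound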
CHRM4 agonist: CHRM4 agonism in calcium assay; CHO-K1 hM4/Gqi5, Fluo-8 calcium fluorescence; vehicle 0%, full acetylcholine response 100%; activation, % at 3 µM; actives 0.14% (n = 360,000); AID 624127;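 active = activation above the run mean over all test wells plus 3 SD, cut at about 32% in these data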;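 also: peak over basal fluorescence ratio per well then scaled between controls; 0% = DMSO wells and 100% = acetylcholine at EC100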
M4 PAM: potentiates acetylcholine response at human M4 receptor | P08173 | CHO-K1 hM4/Gqi5, Fluo-8 calcium fluorescence, ACh EC20; 0% = ACh EC20, 100% = maximal ACh | activation, % at 3 µM | actives 0.4% (n = 360,000) | AID 624126;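 active = activation above its plate's cutoff, the mean activation of sample wells plus 3 SD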
CHRM5 agonist: agonists of human muscarinic M5 receptor (CHRM5) | P08912 | actives 0.19% (n = 360,000) | activation, % at 3 µM | AID 624037 | CHO-K1 hM5 cells, Fluo-8 calcium fluorescence; 0% DMSO wells, 100% maximal acetylcholine response;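 active = activation above the run's mean over test compounds plus 3 SD, cut at about 23% in these data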;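 also: signal is peak over basal fluorescence ratio across the kinetic read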
CHRM5 antagonist: antagonists of human muscarinic M5 receptor (CHRM5); P08912; CHO-hM5 cells, Fluo-8 calcium fluorescence, ACh EC80; AID 624040; inhibition, % at 3 µM; actives 0.59% (n = 360,000);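 active = inhibition above a per-plate cutoff, the mean of that plate's test compounds plus 3 SD, cut at about 27% in these data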;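 also: 0% = acetylcholine EC80 with DMSO and 100% = DMSO without agonist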
Numbers without * were called inactive.

For COc1cc(C(=O)OC2C[C@H]3CC[C@@H](C2)N3)ccc1O (some centres undefined) the results were M4 antag 38*, CHRM5 PAM -8, CHRM4 agonist 0, M4 PAM -16, CHRM5 agonist -8 and CHRM5 antagonist 2.
O=S1(=O)N(Cc2ccc(F)cc2)CCCN1Cc1ccccc1Cl was read as M4 antag 12, CHRM5 PAM -7, CHRM4 agonist -1, M4 PAM -11, CHRM5 agonist -2 and CHRM5 antagonist 5.
For CN1C(=O)C(Cc2cccc3ccccc23)C(=O)N(C)C1=O the results were M4 antag 8, CHRM5 PAM -3, CHRM4 agonist 0, M4 PAM 0, CHRM5 agonist -2 and CHRM5 antagonist -2.
Screening COc1ccc(-[n+]2c(-c3ccccc3)cc(-c3ccc(C)cc3)cc2-c2ccccc2)cc1 returned M4 antag 82*, CHRM5 PAM -34, CHRM4 agonist 7, M4 PAM -20, CHRM5 agonist -24 and CHRM5 antagonist 81*.
COC(=O)C1=C(c2ccc(F)cc2OCc2ccccc2)C[C@@H]2CC[C@H]1N2C(=O)NCc1ccccc1OC was read as M4 antag 33*, CHRM5 PAM -38, CHRM4 agonist 1, M4 PAM -16, CHRM5 agonist -11 and CHRM5 antagonist 12.
COc1cc(C(=O)OC2C[C@H]3CC[C@@H](C2)N3C)ccc1O (some centres undefined) was read as M4 antag 3, CHRM5 PAM 0, CHRM4 agonist 0, M4 PAM -4, CHRM5 agonist -8 and CHRM5 antagonist 1.
For CC(C)(C)c1ccc(C(=O)C2CCCN(C3CCC3)C2)cc1 (centres undefined) the results were M4 antag 32*, CHRM5 PAM -1, CHRM4 agonist 2, M4 PAM -24, CHRM5 agonist -15 and CHRM5 antagonist 6.
`C[N+](C)(C)c1ccccc1` gave M4 antag -6, CHRM5 PAM -17, CHRM4 agonist 2, M4 PAM 1, CHRM5 agonist 52* and CHRM5 antagonist -1.
`O=C(c1ccc(Cl)cc1)C1CCCN(C2CCSCC2)C1` (centres undefined) gave M4 antag 37*, CHRM5 PAM -17, CHRM4 agonist 2, M4 PAM -19, CHRM5 agonist -10 and CHRM5 antagonist 27*.
Screening O=C1NCN(c2ccccc2)C12CCNCC2 returned M4 antag -5, CHRM5 PAM 0, CHRM4 agonist 1, M4 PAM 10, CHRM5 agonist -4 and CHRM5 antagonist -1.
`Cc1nc2ccc(Br)cc2c(=O)n1-c1ccc([N+](=O)[O-])c(C(F)(F)F)c1` gave M4 antag 20, CHRM5 PAM -27, CHRM4 agonist 12, M4 PAM -12, CHRM5 agonist 11 and CHRM5 antagonist 32*.
`CCOC(=O)[C@]12Cc3cc(C)ccc3[C@H]1N(Cc1ccccc1)C(=O)c1ccccc12` gave M4 antag 4, CHRM5 PAM -24, CHRM4 agonist 5, M4 PAM -4, CHRM5 agonist -8 and CHRM5 antagonist 18.
Screening COC(=O)C1=C(c2ccc(Cl)c(C(F)(F)F)c2)C[C@@H]2CC[C@H]1N2C(=O)NC1CCCCC1 returned M4 antag -21, CHRM5 PAM 3, CHRM4 agonist 2, M4 PAM -4, CHRM5 agonist -12 and CHRM5 antagonist -6.
For NCCc1ccc(OCc2ccccc2)c(OCc2ccccc2)c1 the results were M4 antag 21, CHRM5 PAM 15, CHRM4 agonist 34*, M4 PAM 8, CHRM5 agonist 10 and CHRM5 antagonist 2.
`COc1ccc(NP2(=O)OCC(C)(N)CO2)cc1` (centres undefined) gave M4 antag -14, CHRM5 PAM -2, CHRM4 agonist 2, M4 PAM 3, CHRM5 agonist 4 and CHRM5 antagonist -2.

Screens (PubChem)
